From PMC9720105 (Redox Biology, 2022)

Key:
[1] = molecular target: recombinant KEAP1-Kelch domain (Homo sapiens, UniProt Q14145); assay: biochemical; assay type: binding; conditions: for reduction in KEAP1 binding affinity compared to inhibitor 2: HTRF biochemical assay
[2] = molecular target: KEAP1 in HEK293T cells (Homo sapiens, UniProt Q14145); assay: KEAP1 degradation in HEK293T cells; assay type: cell-based; conditions: HEK293T cells; for KEAP1 degradation efficiency: three lower concentrations, 5 and 24 h; for KEAP1 degradation / expression: 48 h
[3] = system: NRF2 downstream targets, NQO1 and HO-1; assay: NQO1 and HO-1 protein levels in HEK293T and HCA7 cell lines; assay type: cell-based; conditions: 48 h
Procedure, shortened: (§1)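 HEK293T, HCA7 and A549 cells were grown in DMEM with 10% FBS and pen/strep; BEAS-2B in LHC-9 with pen/strep; all at 37 °C, 10% CO₂. Cells were exposed to test compound for 48 h, lysed, run on 4–12% SDS-PAGE and transferred to nitrocellulose. Blocking was 5% skim milk for 1 h at RT. Probes were anti-KEAP1, CRBN, NQO1 or HO-1, with HRP anti-β-actin loading control and HRP secondaries. Blots represent 3 independent experiments.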

[4] = molecular target: KEAP1 in HCA7 cells (Homo sapiens, UniProt Q14145); assay: KEAP1 degradation in HCA7 cells; assay type: cell-based; conditions: 48 h
Procedure, shortened: as §1

KEAP1 in HEK293T cells, sequence (Q14145 whole entry): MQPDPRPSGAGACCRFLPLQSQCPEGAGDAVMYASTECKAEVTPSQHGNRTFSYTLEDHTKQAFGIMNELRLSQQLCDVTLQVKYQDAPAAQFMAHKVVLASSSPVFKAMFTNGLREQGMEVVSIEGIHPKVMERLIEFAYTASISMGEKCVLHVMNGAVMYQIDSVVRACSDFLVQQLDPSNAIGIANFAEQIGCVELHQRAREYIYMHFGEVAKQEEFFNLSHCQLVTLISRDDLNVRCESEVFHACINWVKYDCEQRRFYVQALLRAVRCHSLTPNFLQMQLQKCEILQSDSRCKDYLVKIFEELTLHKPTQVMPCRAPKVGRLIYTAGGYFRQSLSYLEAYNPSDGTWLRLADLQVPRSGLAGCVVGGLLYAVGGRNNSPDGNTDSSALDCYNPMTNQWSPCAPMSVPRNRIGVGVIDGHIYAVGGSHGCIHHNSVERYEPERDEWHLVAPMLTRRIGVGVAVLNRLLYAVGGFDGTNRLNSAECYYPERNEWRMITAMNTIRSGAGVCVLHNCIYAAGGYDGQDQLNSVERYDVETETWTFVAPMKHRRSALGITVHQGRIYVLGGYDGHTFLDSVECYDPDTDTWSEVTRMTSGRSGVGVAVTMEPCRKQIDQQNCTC
recombinant KEAP1-Kelch domain, sequence (Q14145 312-624): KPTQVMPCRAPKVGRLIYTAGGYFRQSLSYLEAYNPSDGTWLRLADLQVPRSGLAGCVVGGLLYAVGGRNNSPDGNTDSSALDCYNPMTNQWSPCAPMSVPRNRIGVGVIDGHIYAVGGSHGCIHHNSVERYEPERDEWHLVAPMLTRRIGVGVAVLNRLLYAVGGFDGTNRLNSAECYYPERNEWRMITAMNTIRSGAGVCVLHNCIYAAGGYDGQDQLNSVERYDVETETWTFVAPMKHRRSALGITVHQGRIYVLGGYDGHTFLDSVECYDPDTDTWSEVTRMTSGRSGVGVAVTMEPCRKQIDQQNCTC
KEAP1 in HCA7 cells, sequence (Q14145 whole entry): as the sequence (Q14145 whole entry) above

Cc1ccc(C(CC(=O)O)c2cc(OCCNc3cccc4c3C(=O)N(C3CCC(=O)NC3=O)C4=O)c3c(c2)nnn3C)cc1CN1C[C@@H](C)Oc2ccccc2S1(=O)=O (stereo partly drawn) [Compound 3, 3-(7-(2-((2-(2,6-Dioxopiperidin-3-yl)-1,3-dioxoisoindolin-4-yl)amino)ethoxy)-1-methyl-1H-benzo[d][1,2,3]triazol-5-yl)-3-(4-methyl-3-(((R)-4-methyl-1,1-dioxido-3,4-dihydro-2H-benzo[b][1,4,5]oxathiazepin-2-yl)methyl)phenyl)propanoic acid]
IC50 [1]: 150 nM

Cc1ccc(C(CC(=O)O)c2cc(OCCCNc3cccc4c3C(=O)N(C3CCC(=O)NC3=O)C4=O)c3c(c2)nnn3C)cc1CN1C[C@@H](C)Oc2ccccc2S1(=O)=O (stereo partly drawn) [Compound 4, 3-(7-(3-((2-(2,6-Dioxopiperidin-3-yl)-1,3-dioxoisoindolin-4-yl)amino)propoxy)-1-methyl-1H-benzo[d][1,2,3]triazol-5-yl)-3-(4-methyl-3-(((R)-4-methyl-1,1-dioxido-3,4-dihydro-2H-benzo[b][1,4,5]oxathiazepin-2-yl)methyl)phenyl)propanoic acid]
IC50 [1]: 267 nM | reduction in KEAP1 binding affinity compared to inhibitor 2 [1]: greater than 3 fold

Cc1ccc(C(CC(=O)O)c2cc(OC(=O)CCCOc3cccc4c3C(=O)N(C3CCC(=O)NC3=O)C4=O)c3c(c2)nnn3C)cc1CN1C[C@@H](C)Oc2ccccc2S1(=O)=O (stereo partly drawn) [Compound 5, 3-(7-((4-((2-(2,6-Dioxopiperidin-3-yl)-1,3-dioxoisoindolin-4-yl)oxy)butanoyl)oxy)-1-methyl-1H-benzo[d][1,2,3]triazol-5-yl)-3-(4-methyl-3-(((R)-4-methyl-1,1-dioxido-3,4-dihydro-2H-benzo[b][1,4,5]oxathiazepin-2-yl)methyl)phenyl)propanoic acid]
reduction in KEAP1 binding affinity compared to inhibitor 2 [1]: greater than 3 fold

Cc1ccc(C(CC(=O)O)c2cc(OCCNC(=O)COc3cccc4c3C(=O)N(C3CCC(=O)NC3=O)C4=O)c3c(c2)nnn3C)cc1CN1C[C@@H](C)Oc2ccccc2S1(=O)=O (stereo partly drawn) [Compound 6, 3-(7-(2-(2-((2-(2,6-Dioxopiperidin-3-yl)-1,3-dioxoisoindolin-4-yl)oxy)acetamido)ethoxy)-1-methyl-1H-benzo[d][1,2,3]triazol-5-yl)-3-(4-methyl-3-(((R)-4-methyl-1,1-dioxido-3,4-dihydro-2H-benzo[b][1,4,5]oxathiazepin-2-yl)methyl)phenyl)propanoic acid]
IC50 [1]: 147 nM

Cc1ccc(C(CC(=O)O)c2cc(OCCCNC(=O)COc3cccc4c3C(=O)N(C3CCC(=O)NC3=O)C4=O)c3c(c2)nnn3C)cc1CN1C[C@@H](C)Oc2ccccc2S1(=O)=O (stereo partly drawn) [Compound 7, 3-(7-(3-(2-((2-(2,6-Dioxopiperidin-3-yl)-1,3-dioxoisoindolin-4-yl)oxy)acetamido)propoxy)-1-methyl-1H-benzo[d][1,2,3]triazol-5-yl)-3-(4-methyl-3-(((R)-4-methyl-1,1-dioxido-3,4-dihydro-2H-benzo[b][1,4,5]oxathiazepin-2-yl)methyl)phenyl)propanoic acid]
IC50 [1]: 143 nM

Cc1ccc(C(CC(=O)O)c2cc(OCCCCNC(=O)COc3cccc4c3C(=O)N(C3CCC(=O)NC3=O)C4=O)c3c(c2)nnn3C)cc1CN1C[C@@H](C)Oc2ccccc2S1(=O)=O (stereo partly drawn) [Compound 8, 3-(7-(4-(2-((2-(2,6-Dioxopiperidin-3-yl)-1,3-dioxoisoindolin-4-yl)oxy)acetamido)butoxy)-1-methyl-1H-benzo[d][1,2,3]triazol-5-yl)-3-(4-methyl-3-(((R)-4-methyl-1,1-dioxido-3,4-dihydro-2H-benzo[b][1,4,5]oxathiazepin-2-yl)methyl)phenyl)propanoic acid]
KEAP1 degradation at longer time points ([2]; 48 h and 72 h, comparison of 8 and 14): less effective at longer time points of 48 h and 72 h | KEAP1 degradation efficiency [2]: most efficient at degrading KEAP1 | IC50 [1]: 66 nM

Cc1ccc(C(CC(=O)O)c2cc(OCCCCCNC(=O)COc3cccc4c3C(=O)N(C3CCC(=O)NC3=O)C4=O)c3c(c2)nnn3C)cc1CN1C[C@@H](C)Oc2ccccc2S1(=O)=O (stereo partly drawn) [Compound 9, 3-(7-((5-(2-((2-(2,6-Dioxopiperidin-3-yl)-1,3-dioxoisoindolin-4-yl)oxy)acetamido)pentyl)oxy)-1-methyl-1H-benzo[d][1,2,3]triazol-5-yl)-3-(4-methyl-3-(((R)-4-methyl-1,1-dioxido-3,4-dihydro-2H-benzo[b][1,4,5]oxathiazepin-2-yl)methyl)phenyl)propanoic acid]
IC50 [1]: 86 nM

Cc1ccc(C(CC(=O)O)c2cc(OCCCCCCNC(=O)COc3cccc4c3C(=O)N(C3CCC(=O)NC3=O)C4=O)c3c(c2)nnn3C)cc1CN1C[C@@H](C)Oc2ccccc2S1(=O)=O (stereo partly drawn) [Compound 10, 3-(7-((6-(2-((2-(2,6-Dioxopiperidin-3-yl)-1,3-dioxoisoindolin-4-yl)oxy)acetamido)hexyl)oxy)-1-methyl-1H-benzo[d][1,2,3]triazol-5-yl)-3-(4-methyl-3-(((R)-4-methyl-1,1-dioxido-3,4-dihydro-2H-benzo[b][1,4,5]oxathiazepin-2-yl)methyl)phenyl)propanoic acid]
KEAP1 degradation efficiency [2]: most efficient at degrading KEAP1 | IC50 [1]: 127 nM

Cc1ccc(C(CC(=O)O)c2cc(OCCOCCOCCNc3cccc4c3C(=O)N(C3CCC(=O)NC3=O)C4=O)c3c(c2)nnn3C)cc1CN1C[C@@H](C)Oc2ccccc2S1(=O)=O (stereo partly drawn) [Compound 11, 3-(7-(2-(2-(2-((2-(2,6-Dioxopiperidin-3-yl)-1,3-dioxoisoindolin-4-yl)amino)ethoxy)ethoxy)ethoxy)-1-methyl-1H-benzo[d][1,2,3]triazol-5-yl)-3-(4-methyl-3-(((R)-4-methyl-1,1-dioxido-3,4-dihydro-2H-benzo[b][1,4,5]oxathiazepin-2-yl)methyl)phenyl)propanoic acid]
IC50 [1]: 120 nM

Cc1ccc(C(CC(=O)O)c2cc(OCCOCCOCCNC(=O)COc3cccc4c3C(=O)N(C3CCC(=O)NC3=O)C4=O)c3c(c2)nnn3C)cc1CN1C[C@@H](C)Oc2ccccc2S1(=O)=O (stereo partly drawn) [Compound 12, 3-(7-(2-(2-(2-(2-((2-(2,6-Dioxopiperidin-3-yl)-1,3-dioxoisoindolin-4-yl)oxy)acetamido)ethoxy)ethoxy)ethoxy)-1-methyl-1H-benzo[d][1,2,3]triazol-5-yl)-3-(4-methyl-3-(((R)-4-methyl-1,1-dioxido-3,4-dihydro-2H-benzo[b][1,4,5]oxathiazepin-2-yl)methyl)phenyl)propanoic acid]
IC50 [1]: 563 nM | reduction in KEAP1 binding affinity compared to inhibitor 2 [1]: greater than 3 fold

Cc1ccc(C(CC(=O)O)c2cc(OCCCCCCCNc3cccc4c3C(=O)N(C3CCC(=O)N(C)C3=O)C4=O)c3c(c2)nnn3C)cc1CN1C[C@@H](C)Oc2ccccc2S1(=O)=O (stereo partly drawn) [Compound 15, 3-(4-Methyl-3-(((R)-4-methyl-1,1-dioxido-3,4-dihydro-2H-benzo[b][1,4,5]oxathiazepin-2-yl)methyl)phenyl)-3-(1-methyl-7-((7-((2-(1-methyl-2,6-dioxopiperidin-3-yl)-1,3-dioxoisoindolin-4-yl)amino)heptyl)oxy)-1H-benzo[d][1,2,3]triazol-5-yl)propanoic acid]
HO-1 protein expression [3]: but not HO-1 | NQO1 protein expression [3]: upregulated

Cc1ccc(C(CC(=O)OC(C)(C)C)c2cc(OCCCCCCCNc3cccc4c3C(=O)N(C3CCC(=O)NC3=O)C4=O)c3c(c2)nnn3C)cc1CN1C[C@@H](C)Oc2ccccc2S1(=O)=O (stereo partly drawn) [Compound 16, tert-Butyl 3-(7-((7-((2-(2,6-Dioxopiperidin-3-yl)-1,3-dioxoisoindolin-4-yl)amino)heptyl)oxy)-1-methyl-1H-benzo[d][1,2,3]triazol-5-yl)-3-(4-methyl-3-(((R)-4-methyl-1,1-dioxido-3,4-dihydro-2H-benzo[b][1,4,5]oxathiazepin-2-yl)methyl)phenyl)propanoate]
KEAP1 degradation / expression [2]: no impact | HO-1 protein expression [3]: no impact | NQO1 protein expression [3]: no impact | KEAP1 degradation / expression [4]: no impact

COc1cc(C(CC(=O)OC(C)(C)C)c2ccc(C)c(CN3C[C@@H](C)Oc4ccccc4S3(=O)=O)c2)cc2nnn(C)c12 (stereo partly drawn) [Compound 17, tert-Butyl 3-(7-methoxy-1-methyl-1H-benzo[d][1,2,3]triazol-5-yl)-3-(4-methyl-3-(((R)-4-methyl-1,1-dioxido-3,4-dihydro-2H-benzo[b][1,4,5]oxathiazepin-2-yl)methyl)phenyl)propanoate]
KEAP1 degradation / expression [2]: no impact | HO-1 protein expression [3]: no impact | NQO1 protein expression [3]: no impact | KEAP1 degradation / expression [4]: no impact

C[S+]([O-])CCCCN=C=S (stereo not drawn) [sulforaphane, reference compound]
HO-1 protein expression [3]: but not HO-1 | NQO1 protein expression [3]: upregulated
